Yeast growth inh: yeast BB579 growth reduction in restrictive medium | hit rate 0.51% among 140,000 | inhibition, % at 10 µM | S. cerevisiae BB579 growth, OD615, 48 h;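 active means inhibition above a set limit, 3 SD over the mean compound inhibition, cut at about 44% in these data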
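test system = yeast BB579 (DeaD) | buffer or medium = restrictive CSMM-D medium | doses = single compound dose of 10 µM, 0.25% DMSO final | times = 4 h preincubation and 48 h exposure at 30 °C | technique = culture absorbance at 615 nm | benchmarks = amphotericin B 10 µg/mL, positive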
sdo1 growth: sdo1-depleted yeast growth rescue. hit rate 0.21% among 140,000. S. cerevisiae sdo1-depleted JHY4D growth rescue, OD600 30 h; stronger effect = higher value; pdr5 snq2 efflux-pump mutant strain. z-score at 10 µM;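 active means z-score above 3 at both the 24 hr and the 30 hr optical density reads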;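 further: z-score against mean and SD of all compound wells on the same plate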
Yeast lifespan up: yeast lifespan extension. S. cerevisiae growth with nicotinamide, OD615; deaD strain in restrictive glucose medium. inhibition of the nicotinamide effect, % at 10 µM. hit rate 0.68% among 130,000;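 active means inhibition above a set limit, placed 3 SD over the median of all compounds, cut at about 26% in these data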;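 further: 0% = nicotinamide-treated wells and 100% = cells grown without nicotinamide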
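Assay system: DeaD-strain S. cerevisiae. Medium: CSMM-D glucose medium, restrictive. Reagent: nicotinamide, 1.5 mM, co-present with compound. Compound: 10 µM single point, 0.25% DMSO. Schedule: culture preincubation 4 h, compound exposure 48 h, both 30 °C. Detection: absorbance at 615 nm.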
PTEN del growth: PTEN-deleted cell growth suppression; hit rate 1.2% among 140,000; viability, % at 10 µM; HCT116 PTEN-null viability, CellTiter-Glo, 60 h; stronger effect = lower value; AID 827;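 active means viability at or below a set limit, 4 SD under the median of all tested compounds, cut at about 3.7% in these data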;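 further: PTEN knockout HCT116 line with beta catenin targeted HCT116 as companion control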
bCat KO growth: beta-catenin-lacking colon tumor cell growth suppression | HCT116 beta-catenin knockout viability, CellTiter-Glo, 60 h; stronger effect = lower value | viability, % at 10 µM | hit rate 1.5% among 140,000 | AID 818;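 active means viability at or under a set limit, the compound median less 4 SD, cut at about 6% in these data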;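 further: 0% = Hyamine 1622 control at 20 µM and 100% = untreated cell control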
* = called active by the depositor. An excerpt weighted towards active compounds, which were near 2.8% of everything screened.

Screening CCc1cc2c(Sc3nc4ccccc4s3)ncnc2s1 returned Yeast growth inh 2, sdo1 growth 0.11, Yeast lifespan up -15, PTEN del growth 3.7* and bCat KO growth 4.4*.
For COc1ccc(CC(NC(C)=O)C(=O)NC2CCN(S(=O)(=O)c3ccccc3)CC2)cc1OC (stereo not drawn) the results were Yeast growth inh -49, sdo1 growth 0.33, Yeast lifespan up -12, PTEN del growth 108 and bCat KO growth 108.
Screening O=C(Nc1nc2ccccc2n1CCOc1ccccc1)c1ccco1 returned Yeast growth inh -70, sdo1 growth -1.3, Yeast lifespan up -1, PTEN del growth 15 and bCat KO growth 16.
`Cc1cc(/C=N/NC(=O)Cn2c3ccccc3c(=O)c3ccccc32)c(C)n1-c1ccc(Cl)cc1` gave Yeast growth inh -67, sdo1 growth -0.59, Yeast lifespan up 3, PTEN del growth 91 and bCat KO growth 93.
`O=C(N/N=C/c1ccc([N+](=O)[O-])s1)C(O)c1ccccc1` (stereo not drawn) gave Yeast growth inh 11, sdo1 growth -0.51, Yeast lifespan up 3, PTEN del growth 1.0* and bCat KO growth 0.8*.
`COc1cccc(C(=O)Nc2cc3c(cc2C(C)=O)OCCO3)c1` gave Yeast growth inh 8, sdo1 growth -0.01, Yeast lifespan up 2, PTEN del growth 100 and bCat KO growth 93.
For Oc1c(I)cc(I)c2cccnc12 the results were Yeast growth inh 83*, sdo1 growth -2.2, Yeast lifespan up -4, PTEN del growth 88 and bCat KO growth 76.
`O=C(Nc1nccs1)c1sc2ccccc2c1Cl` gave Yeast growth inh -26, sdo1 growth -1.6, Yeast lifespan up -20, PTEN del growth 99 and bCat KO growth 90.
For CSCCC(NS(=O)(=O)c1ccc(Cl)cc1)C(=O)OCC(=O)c1ccc(F)cc1 (stereo not drawn) the results were Yeast growth inh -25, sdo1 growth -0.7, Yeast lifespan up 36*, PTEN del growth 91 and bCat KO growth 89.
O=C(Nc1nc(-c2nc3ccccc3s2)cs1)c1ccco1 was read as Yeast growth inh -42, sdo1 growth -0.55, Yeast lifespan up -6, PTEN del growth 79 and bCat KO growth 83.
Screening CCOc1cc(C(=O)N/N=C\c2cn(CC)nc2C)cc(OCC)c1OCC returned Yeast growth inh -49, sdo1 growth 0.22, Yeast lifespan up 4, PTEN del growth 97 and bCat KO growth 102.
CCCCOC(=O)Sc1nc2ccccc2o1 was read as Yeast growth inh 100*, sdo1 growth 0.67, Yeast lifespan up -19, PTEN del growth 105 and bCat KO growth 93.
Screening CCCOc1ccccc1-n1sc2c(c1=S)-c1cc(OC)cc3c1N(C(=O)C3=O)C2(C)C returned Yeast growth inh -9, sdo1 growth 0.19, Yeast lifespan up -2, PTEN del growth 3.0* and bCat KO growth 46.
Screening O=S(=O)(Nc1nc2ccccc2nc1Cl)c1ccc2ccccc2c1 returned Yeast growth inh -31, sdo1 growth 0.8, Yeast lifespan up 41*, PTEN del growth 97 and bCat KO growth 99.
For O=[N+]([O-])c1c(NCCCO)cc(Sc2nc3ccccc3s2)c2nonc12 the results were Yeast growth inh 6, sdo1 growth -2.5, Yeast lifespan up -16, PTEN del growth 3.6* and bCat KO growth 2.3*.
For Cc1ccc(C2(c3ccc(C)cc3)CC2C(=O)Nc2ccc([N+](=O)[O-])cc2O)cc1 (stereo not drawn) the results were Yeast growth inh -38, sdo1 growth -1.7, Yeast lifespan up -6, PTEN del growth 3.3* and bCat KO growth 2.3*.
For C=CCOC(=O)CN1C(=O)c2ccccc2C1=O the results were Yeast growth inh -40, sdo1 growth 0.44, Yeast lifespan up -10, PTEN del growth 108 and bCat KO growth 99.
Screening Cc1cccc(Cn2cnc3c(nnn3Cc3ccc(F)cc3)c2=O)c1 returned Yeast growth inh -37, sdo1 growth -1.8, Yeast lifespan up 10, PTEN del growth 73 and bCat KO growth 73.
`O=C(CN(Cc1ccco1)C(=O)c1ccccc1)Nc1ccc(Cl)c(Cl)c1` gave Yeast growth inh -11, sdo1 growth -1.6, Yeast lifespan up -10, PTEN del growth 67 and bCat KO growth 85.
